Results: ChEMBL document CHEMBL1123984, “Stereochemical aspects of phenylethanolamine analogues as substrates of phenylethanolamine N-methyltransferase” (J Med Chem, 1988)

B1: Phenylethanolamine N-methyltransferase (Bos taurus), P10938 (protein)
chain: MSGTDRSQAAGAVPDSDPGLAAVSSAYQRFEPRAYLRNNYAPPRGDLSCPDGVGPWKLRCLAQTFATGEVSGRTLIDIGSGPTIYQLLSACAHFEDITMTDFLEVNRQELRLWLREEPGAFDWSVYSQHVCLIEGKGESWQEKECQLRARVKRILPIDVHRPQPLGAGGLAPLPADALVSAFCLEAVSPDLASFQRALDHITTLLRPGGHLLLIGALEESWYLAGEARLAVVPVREEEVREALVRTATRCGICARTPMPAHLQTGVDDVKGIFFTRAQKKVGV

How the values were obtained:
[1] = Vmax of compound was determined; type: ADME
Outline: (§1)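 Substrate kinetics used bovine adrenal PNMT, purified through the isoelectric precipitation step, in a radiochemical methylation assay with isoamyl alcohol/toluene extraction. At least five concentrations of the variable substrate gave Km and Vmax. Vmax is in nmol product per mg protein per min, and the ratio is 100 × Vmax/Km.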

[2] = Ratio expressed as 100x Vmax/Km; type: ADME; outline: as §1
[3] = target: T1, Phenylethanolamine N-methyltransferase (Bos taurus, UniProt P10938); test: (§2) In vitro binding affinity of compound towards bovine adrenal phenylethanolamine N-methyl-transferase (PNMT)
T1 sequence (P10938 whole entry): B1 chain
Outline: (§3)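 Bovine adrenal PNMT, purified through the isoelectric precipitation step, tested in a radiochemical methylation assay with isoamyl alcohol/toluene extraction. For substrates, Km came from at least five concentrations of the variable substrate. For inhibitors, Ki came from at least three inhibitor concentrations, with phenylethanolamine as the variable substrate.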

[4] = substrate: C[C@H](N)[C@H](O)c1ccccc1; test: as §2; outline: as §3
[5] = substrate: N[C@H]1CCc2ccccc2[C@H]1O; test: as §2; outline: as §3

Row | Molecule | Vmax [1] [nM/mg/min] | Ratio [2] | Ki [3] [µM] | further results
1 | C[C@H](N)[C@H](O)c1ccccc1 [(1R,2S)-PHENYLPROPANOLAMINE] | 0.22 | 0.017 | – | –
2 | N[C@@H]1CCc2ccccc2C1 | – | – | 10 | –
3 | NC[C@@H](O)c1ccccc1 | 0.92 | 0.96 | – | –
4 | C[C@@H](N)[C@@H](O)c1ccccc1 [(1S,2R)-PHENYLPROPANOLAMINE] | – | – | 2980 | –
5 | C[C@@H](N)[C@H](O)c1ccccc1 | – | – | 2440 | –
6 | N[C@H]1CCc2ccccc2C1 | – | – | 4.1 | –
7 | N[C@@H]1CCc2ccccc2C1O (single isomer, unassigned) | 0.12 | 0.062 | – | –
8 | N[C@@H]1CCc2ccccc2[C@@H]1O | – | – | 293 | –
9 | N[C@H]1CCc2ccccc2[C@H]1O | 0.16 | 3.6 | – | –
10 | N[C@H]1CCc2ccccc2[C@@H]1O | – | – | 4.6 | –
11 | N[C@@H]1CCc2ccccc2[C@@H]1O (racemic) | 0.15 | – | – | –
12 | NC[C@H](O)c1ccccc1 | 4.85 | 1.7 | – | –
13 | C[C@H](N)[C@@H](O)c1ccccc1 [CATHINE] | – | – | 3700 | –
14 | B1 | – | – | – | Km [4]: 1310 µM; Km [5]: 4.5 µM
